Measured values published in ChEMBL document CHEMBL1127050, “Tyrosine kinase inhibitors. 1. Structure-activity relationships for inhibition of epidermal growth factor receptor tyrosine kinase activity by 2,3-dihydro-2-thioxo-1H-indole-3-alkanoic acids and 2,2'-dithiobis(1H-indole-3-alkanoic acids)” (J Med Chem, 1993).

Columns and labels:
Swiss 3T3 (Mus musculus) = test: Inhibition of Swiss 3T3 mouse fibroblast proliferation
[1] = molecular target: Epidermal growth factor receptor (Homo sapiens, UniProt P00533); test: Inhibition of EGF-stimulated EGFR tyrosine kinase activity using plasma membrane vesicles shed from cultured human A431 carcinoma cells; assay type: functional, cell-based, A-431
Epidermal growth factor receptor, sequence (P00533 whole entry): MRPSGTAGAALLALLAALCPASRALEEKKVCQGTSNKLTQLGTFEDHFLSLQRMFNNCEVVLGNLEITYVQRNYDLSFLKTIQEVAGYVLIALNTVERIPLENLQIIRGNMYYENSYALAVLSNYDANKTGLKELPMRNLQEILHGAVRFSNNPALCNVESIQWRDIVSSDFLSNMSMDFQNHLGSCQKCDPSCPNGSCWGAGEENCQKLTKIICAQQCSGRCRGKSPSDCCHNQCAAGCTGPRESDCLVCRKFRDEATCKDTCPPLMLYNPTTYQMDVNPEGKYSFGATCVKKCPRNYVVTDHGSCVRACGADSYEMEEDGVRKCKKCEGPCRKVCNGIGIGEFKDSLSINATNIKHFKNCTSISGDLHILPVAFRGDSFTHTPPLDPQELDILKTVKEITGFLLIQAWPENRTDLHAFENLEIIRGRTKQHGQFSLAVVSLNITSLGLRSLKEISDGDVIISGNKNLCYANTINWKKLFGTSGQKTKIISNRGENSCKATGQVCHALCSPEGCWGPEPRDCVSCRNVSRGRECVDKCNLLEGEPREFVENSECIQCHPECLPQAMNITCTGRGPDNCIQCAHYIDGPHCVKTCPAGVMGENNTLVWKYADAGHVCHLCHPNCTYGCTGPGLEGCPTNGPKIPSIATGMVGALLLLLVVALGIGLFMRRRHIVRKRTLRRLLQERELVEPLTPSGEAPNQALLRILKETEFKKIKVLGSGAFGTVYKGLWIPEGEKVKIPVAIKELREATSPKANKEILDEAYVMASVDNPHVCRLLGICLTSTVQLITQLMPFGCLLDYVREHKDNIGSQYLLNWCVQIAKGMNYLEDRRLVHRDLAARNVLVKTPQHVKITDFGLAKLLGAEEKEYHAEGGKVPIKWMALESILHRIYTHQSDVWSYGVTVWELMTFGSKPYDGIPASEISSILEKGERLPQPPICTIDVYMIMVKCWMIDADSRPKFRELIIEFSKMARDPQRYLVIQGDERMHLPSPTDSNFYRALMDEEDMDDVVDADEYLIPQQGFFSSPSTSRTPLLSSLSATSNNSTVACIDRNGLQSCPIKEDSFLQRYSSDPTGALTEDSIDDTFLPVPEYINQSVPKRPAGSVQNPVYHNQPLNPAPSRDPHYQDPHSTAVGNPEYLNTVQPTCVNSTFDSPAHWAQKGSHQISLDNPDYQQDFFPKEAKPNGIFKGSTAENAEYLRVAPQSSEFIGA
How it was run: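 EGFR source: A431 shed membrane vesicles, solubilized in 4% Triton X-100/10% glycerol, 10 μg total protein per reaction. Final buffer: 20 mM HEPES pH 7.4, 15 mM MgCl₂, 4 mM MnCl₂, 0.02% BSA, 5 μM ATP with [γ-³²P]ATP, Glu:Ala:Tyr (6:3:1) copolymer substrate, 250 ng EGF. Run 10 min at room temperature, stopped with cold TCA/pyrophosphate. Filter-bound ³²P counted. IC50 is 50% reduction of incorporation. Autophosphorylation controls included.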

| IC50 [1] | SMILES | IC50 (Swiss 3T3 (Mus musculus)) |
| --- | --- | --- |
| 1.62 µM | O=C(O)CCC1C(S)=Nc2ccccc21 (centres undefined) | 64 µM |
| > 100 µM | COC(=O)CCN1C(=S)C(CCC(=O)OC)(CCC(=O)OC)c2ccccc21 | – |
| > 100 µM | COC(=O)CCC1C(S)=Nc2ccccc21 (centres undefined) | 16 µM |
| 6.7 µM | CN1C(=S)C(CCC(=O)O)c2ccccc21 (centres undefined) | – |
| > 100 µM | COC(=O)CCC1C(=S)N(C)c2ccccc21 (centres undefined) | – |
| > 100 µM | COC(=O)Cc1c(Sc2c(CC(=O)OC)c3ccccc3n2C)n(C)c2ccccc12 | – |
| 100 µM | COC(=O)CC1C(=S)Nc2ccccc21 (centres undefined) | – |
| > 100 µM | COC(=O)CCC1(CCC(=O)OC)C(=S)Nc2ccccc21 | – |
| > 100 µM | COC(=O)CCCC1C(=S)Nc2ccccc21 (centres undefined) | – |
| > 100 µM | COC(=O)CCc1c(SSc2c(CCC(=O)OC)c3ccccc3n2C)n(C)c2ccccc12 | 5.2 µM |
| > 100 µM | CN1C(=S)C(CC(=O)O)c2ccccc21 (centres undefined) | – |
| > 100 µM | COC(=O)CCCc1c(SSc2c(CCCC(=O)OC)c3ccccc3n2C)n(C)c2ccccc12 | 1.8 µM |
| 10.2 µM | O=C(O)Cc1c(SSc2[nH]c3ccccc3c2CC(=O)O)[nH]c2ccccc12 | > 50 µM |
| > 100 µM | COC(=O)CCCc1c(SSc2[nH]c3ccccc3c2CCCC(=O)OC)[nH]c2ccccc12 | – |
| 35 µM | COC(=O)Cc1c(SSSc2[nH]c3ccccc3c2CC(=O)OC)[nH]c2ccccc12 | 1 µM |
| 4.2 µM | O=C(O)CCc1c(SSc2[nH]c3ccccc3c2CCC(=O)O)[nH]c2ccccc12 | 59 µM |
| 21 µM | COC(=O)CCc1c(SSc2[nH]c3ccccc3c2CCC(=O)OC)[nH]c2ccccc12 | 7.4 µM |
| – | O=C(O)Cc1c(SSSc2[nH]c3ccccc3c2CC(=O)O)[nH]c2ccccc12 | 8 µM |
| > 100 µM | COC(=O)CC1C(=S)N(C)c2ccccc21 (centres undefined) | – |
| 1.5 µM | Cc1cccc2c(CCC(=O)O)c(SSc3[nH]c4c(C)cccc4c3CCC(=O)O)[nH]c12 | – |
| > 100 µM | O=C(O)CCC1(CCC(=O)O)C(=S)Nc2ccccc21 | – |
| > 100 µM | CN1C(=S)C(CCCC(=O)O)c2ccccc21 (centres undefined) | – |
| – | Cc1ccc2[nH]c(SSc3[nH]c4ccc(C)cc4c3CCC(=O)O)c(CCC(=O)O)c2c1 | > 50 µM |
| 33 µM | COC(=O)Cc1c(SSc2c(CC(=O)OC)c3ccccc3n2C)n(C)c2ccccc12 | – |
| – | COC(=O)Cc1c(SSc2[nH]c3ccccc3c2CC(=O)OC)[nH]c2ccccc12 | 2.3 µM |
| 53 µM | Cn1c(SSc2c(CC(=O)O)c3ccccc3n2C)c(CC(=O)O)c2ccccc21 | 36 µM |
| 3.1 µM | Cn1c(SSc2c(CCC(=O)O)c3ccccc3n2C)c(CCC(=O)O)c2ccccc21 | – |
| > 100 µM | COC(=O)CCCC1C(=S)N(C)c2ccccc21 (centres undefined) | – |
| 6.7 µM | O=C(O)CCCC1C(=S)Nc2ccccc21 (centres undefined) | – |
| 2 µM | O=CN/C=C/c1cc(O)ccc1O [ERBSTATIN] | – |
